SR-BI HDL uptake: blocks mouse SR-BI lipid uptake from DiI-HDL; ldlA[mSR-BI] CHO cells, DiI-HDL uptake fluorescence, 3 h; inhibition, % at 12.5 µM; Q61009; AID 488896; 320,000 tested, 0.96% active;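 active means mean replicate inhibition of at least 70% and a set share of replicates each scoring 70 or more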
SR-BI DiI-HDL act: SR-BI HDL lipid transfer activation | CHO ldlA[mSR-BI] cells, DiI-HDL uptake fluorescence, 3 h; 100 = double the neutral-control signal | activation, % at 12.5 µM | 320,000 tested, 0.096% active | AID 504775;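 active means mean replicate activation of at least 60% and every replicate at or above 60%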
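System: LDL receptor-deficient CHO ldlA cells overexpressing murine SR-BI | Timing: 3 h uptake period with compound, 37 °C | Medium: HEPES-buffered (25 mM, pH 7.4) F12 plus 0.5% BSA | Dosing: Single-point compound dose | Signal: Bottom-read fluorescence, 550/595 nm | Read-out: Retained DiI signal reflecting DiI-HDL uptake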
DNA FID counter: displaces DNA intercalator in HCV helicase counter-screen; inhibition, % at 7.9 µM; DNA fluorescent intercalator displacement, fluorescence; 290,000 tested, 0.17% active; in the data active means inhibition above about 37%;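 further: higher means more ethidium bromide displaced from hairpin DNA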
ANO1 block: blocks the mouse calcium-activated chloride channel TMEM16A | Q8BHY3 | HEK293 TMEM16A/YFP iodide influx fluorescence, ionomycin | normalized B-score (activity score, 25-100; higher = stronger inhibition) at 10 µM | 310,000 tested, 1.2% active | AID 588511;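 active means ratio plate-corrected score three or more library SD toward inhibition, starting fluorescence score within five deviations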;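 further: score derived from kinetic fluorescence span divided by baseline fluorescence per well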
TMEM16A act: activators or potentiators of mouse TMEM16A chloride channel | Q8BHY3 | HEK293 TMEM16A/YFP-H148Q/I152L, iodide quench fluorescence; active compounds read low | B-score at 10 µM | 340,000 tested, 0.3% active;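 active means fluorescence-ratio B-score plate-corrected deviation score at least 3 library SD below zero, with starting fluorescence score within 5 deviations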;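 further: channel opened by trigger with iodide after compound preincubation; score built on the fluorescence ratio of max minus min over baseline; more negative score means more quench and so TMEM16A activation or potentiation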
Kir21 inh: inhibitors of mouse Kir2.1 inward-rectifier potassium channel; HEK293-Kir2.1, FluxOR thallium flux fluorescence; active compounds read low; B-score at 10 µM; 310,000 tested, 0.85% active; P35561; AID 1672;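 active means fluorescence ratio B-score at or below minus 3 SD of library scores, with starting-brightness B-score within 2 SD, cut at about -4.2 in these data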;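 further: channel flux triggered by added potassium and thallium sulfate stimulus; B-score of peak minus minimum fluorescence over baseline after thallium stimulus; more negative B-score means stronger Kir2.1 block with less thallium influx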
Target sequence (P35561 whole entry, looked up): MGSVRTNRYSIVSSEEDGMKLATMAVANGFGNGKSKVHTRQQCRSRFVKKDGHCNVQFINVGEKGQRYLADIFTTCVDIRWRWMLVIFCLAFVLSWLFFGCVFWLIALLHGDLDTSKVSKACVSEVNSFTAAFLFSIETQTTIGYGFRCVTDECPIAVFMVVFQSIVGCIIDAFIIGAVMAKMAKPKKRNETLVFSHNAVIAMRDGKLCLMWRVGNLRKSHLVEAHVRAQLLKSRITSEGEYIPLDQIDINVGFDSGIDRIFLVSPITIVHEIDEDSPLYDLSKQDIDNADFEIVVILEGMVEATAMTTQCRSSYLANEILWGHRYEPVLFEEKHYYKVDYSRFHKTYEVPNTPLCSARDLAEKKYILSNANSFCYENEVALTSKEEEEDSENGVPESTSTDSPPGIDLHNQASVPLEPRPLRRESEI
TMEM16A reconf: reconfirmed blocker of mouse TMEM16A calcium-activated chloride channel | inhibition, % at 10 µM | AID 652189 | HEK293 TMEM16A/YFP-H148Q, iodide quench fluorescence; ionomycin added to raise cell calcium | shares compounds with ANO1 block | 2,300 tested, 39% active;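 active means mean duplicate percent inhibition, scaled so buffer wells are 0 and the reference blocker 100, over three buffer SD above buffer mean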
TMEM16A Ca cntr: calcium mobilization counter-screen hit for TMEM16A inhibitor series. shares compounds with ANO1 block. TMEM16A/YFP HEK293, Fluo4 calcium mobilization. calcium response (% of ionomycin), % at 10 µM. 2,300 tested, 2% active. AID 652231;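 active means duplicate-averaged calcium signal over 20% of the ionomycin maximum, relative to buffer baseline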;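 further: each well's signal is peak minus trough fluorescence divided by its pre-addition baseline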
Parental YFP cnt: acts in parental YFP-HEK293 cells lacking TMEM16A, counter-screen | shares compounds with ANO1 block | iodide YFP quench, ionomycin | YFP ratio F(max-min)/F0 at 10 µM | 2,300 tested, under 10 active;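 active means yellow fluorescent protein signal ratio exceeding the buffer control mean by over 5 SD of those controls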;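 further: ratio is mean of duplicate wells from kinetic YFP trace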
ClC-1 rat inh: selectivity of TMEM16A inhibitors: inhibition of rat ClC-1 chloride channel; AID 652236; 2,300 tested, under 10 active; CHO ClC-1-YFP, iodide influx fluorescence quench; iodide control reads 0, buffer control 100; ratio percent, % at 10 µM; shares compounds with ANO1 block;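 active means duplicate-mean ratio percent above the mean of iodide-only control wells, which defines zero, plus 5 of their SD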;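 further: higher percent means stronger block of ClC-1 iodide influx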
Hits are given with their value; i = inactive; nt = no result given. Only some compounds are listed: those with a hit (about 3% of all), similar ones and a draw of the others.

SMILES	SR-BI HDL uptake	SR-BI DiI-HDL act	DNA FID counter	ANO1 block	TMEM16A act	Kir21 inh	TMEM16A reconf	TMEM16A Ca cntr	Parental YFP cnt	ClC-1 rat inh
COc1ccccc1NC(=O)C(=O)NCCC1CCCCN1S(=O)(=O)c1ccc(F)cc1 (stereo unspecified)	i	i	nt	i	i	i	nt	nt	nt	nt
COc1cc(OC)cc(-c2ncc3ccccn23)c1	i	i	i	100	i	i	i	i	i	i
CCC(C(=O)OCC(=O)Nc1ccc(Cl)c(S(=O)(=O)N(C)C)c1)c1ccccc1 (stereo unspecified)	i	i	i	25	i	i	20%	i	i	i
FC(F)(F)c1cccc(-c2nc3nc(Cl)c(Cl)nc3[nH]2)c1	i	i	i	25	i	i	31%	i	i	i
O=C(CNC(=O)C1CCCCC1)OC(C(=O)c1ccccc1)c1ccccc1 (stereo unspecified)	i	i	nt	nt	i	nt	nt	nt	nt	nt
CN1CCN(C(c2ccccc2)c2ccc(Cl)cc2)CC1 (stereo unspecified)	i	i	nt	i	i	nt	nt	nt	nt	nt
COc1cc2nc(N3CCNCC3)nc(N)c2cc1OC	i	i	49	100	i	i	i	i	i	i
CCOc1cc(C(=S)N2CCOCC2)ccc1OC(=O)c1ccc(C)cc1	i	i	i	25	i	i	i	i	i	i
COc1ccccc1OCC(=O)c1[nH]c(C)c(C(C)=O)c1C	i	nt	i	25	i	i	i	i	i	i
COc1cc(-c2noc(C)c2C#CCO)cc(OC)c1OC	i	i	i	i	i	i	nt	nt	nt	nt
O=C(COC(=O)Cc1c(Cl)cccc1Cl)Nc1ccccc1-c1ccccc1	i	i	i	25	i	i	i	i	i	i
Cc1cc(C)n(-c2ccc(C(=O)Nc3cc(C(F)(F)F)ccc3N3CCOCC3)cc2)n1	i	i	i	i	i	i	nt	nt	nt	nt
COC(=O)c1ccc(/C=C/C(=O)OCC(=O)NCc2cccs2)cc1	i	i	nt	nt	i	nt	nt	nt	nt	nt
O=C(O)CC(C(=O)Nc1ccc(Cl)cc1Cl)C1CCCO1 (stereo unspecified)	i	i	i	i	i	i	nt	nt	nt	nt
COc1ccc(/C=N/NC(=O)c2ccc(COc3ccccc3Cl)o2)cc1	i	i	i	i	i	i	nt	nt	nt	nt
COc1cccc(C2=CC(c3cccc(OC)c3OC(F)F)n3nnnc3N2)c1 (stereo unspecified)	i	i	i	100	i	i	i	i	i	i
COc1ccc(-c2csc(NC(=O)CSc3nnc(Nc4ccccc4C)s3)n2)cc1	i	i	i	i	i	i	nt	nt	nt	nt
CN1/C(=C\C(=O)COC(=O)c2ccc(O)cc2)C(C)(C)c2ccccc21	i	i	i	i	i	i	nt	nt	nt	nt
Cc1c(NC(=O)C(C)Sc2ccccc2)c(=O)n(-c2ccccc2)n1C (stereo unspecified)	i	i	i	i	i	i	i	i	i	i
COC(=O)c1ccc(-c2noc(CN(C)Cc3ccncc3C)n2)cc1	i	i	i	25	i	i	i	i	i	i
Cc1ccc(S(=O)(=O)NCC(c2ccco2)S(=O)(=O)c2ccccc2)cc1 (stereo unspecified)	i	i	nt	25	i	i	i	i	i	i
CCN(C(=O)C1CCCN(c2ncnc3c2nc2n3CCCCC2)C1)c1cccc(Cl)c1 (stereo unspecified)	i	i	i	25	i	i	i	i	i	i
CCc1ccc(S(=O)(=O)Nc2nnc(N)s2)cc1	i	i	i	i	i	i	nt	nt	nt	nt
Cc1cc(C(=O)CSc2nc3ccccc3o2)c(C)n1CC1CCCO1 (stereo unspecified)	i	i	i	100	i	i	i	i	i	i
COc1ccc(OC)c(NC(=O)CSc2nnc(NC(=O)c3ccco3)s2)c1	i	i	i	i	i	i	nt	nt	nt	nt
SMILES	SR-BI HDL uptake	SR-BI DiI-HDL act	DNA FID counter	ANO1 block	TMEM16A act	Kir21 inh	TMEM16A reconf	TMEM16A Ca cntr	Parental YFP cnt	ClC-1 rat inh
NC(N)=NN=C1CCCCCCCCCCC1	i	i	i	i	i	-11	i	i	i	i
Cc1cccc(C)c1NCc1nnc(SCC(=O)Nc2nc(-c3ccccc3)cs2)n1-c1ccccc1	i	i	i	i	i	i	nt	nt	nt	nt
Cc1cccc(OCc2nnc(SCC(=O)N3CCN(c4ccccc4)CC3)o2)c1C	i	i	i	100	i	i	i	i	i	i
Cc1ccc(OCC(=O)Oc2cccc(C)c2C)cc1	i	i	i	i	i	i	nt	nt	nt	nt
COCCn1c(SCc2csc(-c3ccccc3)n2)nc2ccccc21	i	i	i	100	i	i	24%	i	i	i
Cc1ccc(S(=O)(=O)N(Cc2ccc(F)cc2)Cc2ccco2)cc1	i	i	i	100	i	i	i	i	i	i
CCN(CC)CCCCOc1ccccc1OC	i	i	i	100	i	i	i	i	i	i
O=C(c1ccc(F)cc1)N1CCC(c2ccccc2)C1 (stereo unspecified)	i	i	i	i	i	i	i	i	i	i
Cc1ccc(-c2nc3ccc(C(=O)O)cc3nc2-c2ccc(C)cc2)cc1	i	i	i	25	i	i	i	i	i	i
CN(CC(=O)Nc1ccc(F)c(F)c1F)C(=O)CC1CCCCC1	i	i	nt	nt	i	nt	nt	nt	nt	nt
COc1ccc(NC(=O)CN(c2cc(C)cc(C)c2)S(=O)(=O)c2c(C)noc2C)cc1	i	i	i	100	i	i	i	i	i	i
COc1ccc(NC(=O)CN2CCN(C(=O)N3CCOCC3)CC2)cc1	nt	nt	i	i	i	i	nt	nt	nt	nt
COC(C)(C)[C@@H](O)COc1c2ccoc2cc2oc(=O)ccc12	i	i	nt	nt	i	nt	nt	nt	nt	nt
O=S(=O)(c1ccc(F)cc1)N1CCN=C1SCc1cccnc1	i	i	i	i	i	i	nt	nt	nt	nt
S=C(NCCCN1CCN(CCCNC(=S)NC2CCCCC2)CC1)NC1CCCCC1	i	i	nt	nt	i	nt	nt	nt	nt	nt
Cc1cc(C)c(OCCCCN(C)C)c(Br)c1	i	i	i	i	i	i	nt	nt	nt	nt
COc1ccc(CCNC(=O)CNCCc2ccc(F)cc2)cc1	i	i	i	i	i	i	nt	nt	nt	nt
Cc1c(Cl)ccc2sc(N3CCN(C(=O)C4=COCCO4)CC3)nc12	i	i	nt	25	i	i	43.5%	i	i	i

Screening results from PubChem BioAssay.
